Hits are enriched below; roughly 4.9% of the tested compounds scored in any of these assays.
STAT1 blocker: STAT1 signaling inhibitors, primary screen, cell-based, HTS, luciferase reporter; NIH 3T3 STAT1-luciferase reporter, IFN-gamma, luminescence; inhibition, % at 5.5 µM; actives 0.35% (n = 200,000); AID 920, 2007;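 active = inhibition above a set limit, the mean inhibition across all tested compounds plus 3 SD, cut at about 34% in these data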;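 note: 0% = IFN-gamma with DMSO and 100% = IFN-gamma with 300 µM nifuroxazide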
NF-kB neuron act: activators of NF-kB expression in neurons, primary screen, cell-based, HTS. fold change at 12.5 µM. actives 1.6% (n = 190,000). AID 1239, 2008. human neuronal cells, NF-kB reporter expression; active compounds read high; in the data active = fold change above about 3.3
STAT3 inh: IL-6 driven STAT3 reporter inhibitors, primary screen, U3A cells, luciferase, luminescence, MLSCN library; inhibition, % at 5.5 µM; IL-6 STAT3-luciferase reporter; host cell line lacks STAT1; actives 0.89% (n = 190,000);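 active = inhibition above the mean inhibition across all screened compounds plus 3 SD, cut at about 44% in these data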;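 note: 0% = DMSO only wells and 100% = 100 µM nifuroxazide control wells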
APP 5'UTR act: activators of APP 5'UTR luciferase reporter, primary screen, SH-SY5Y cells. AID 1276, 2008. activation, % at 2 µM. actives 1% (n = 190,000). SH-SY5Y APP 5'UTR luciferase reporter, luminescence; zero percent = DMSO vehicle wells;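 active = activation above a set limit, based on mean plus 3 SD of controls, cut at about 140% in these data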
STAT3 act: IL-6 driven STAT3 reporter potentiators, primary screen, U3A cells, luciferase, luminescence, MLSCN library | actives 0.91% (n = 190,000) | IL-6 STAT3-luciferase reporter; 100% = signal with IL-6 EC80 alone | activation (% of control), % at 5.6 µM;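 active = activation above the screen-wide mean of compound activation plus 3 SD, cut at about 130% in these data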;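 note: 0% = background luminescence of wells with medium and substrate only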
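Material: human STAT1-deficient U3A cells with stable STAT3-luciferase reporter / Probe or stimulus: IL-6 stimulus at 33 ng/mL final / Schedule: 1 h compound pre-exposure, 6 h IL-6 stimulation, 37 °C / Technique: luminescence / Read-out basis: percent of IL-6-only median luminescence / Control set: IL-6-only high control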
STAT1 act: STAT1 signaling activators, primary screen, cell-based, HTS, luciferase reporter. NIH 3T3 STAT1-luciferase reporter, IFN-gamma, luminescence; 100% = IFN-gamma alone, no compound. AID 932, 2007. actives 2.6% (n = 200,000). activation (% of control), % at 5.5 µM;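 active = activation above the screen-wide mean activation plus 3 SD, cut at about 130% in these data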;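 note: raw ratio to IFN-gamma control signal so 100% means no change and 0% no light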
Active calls of the source: *; / = no result shown.

SMILES	STAT1 blocker	NF-kB neuron act	STAT3 inh	APP 5'UTR act	STAT3 act	STAT1 act
CCc1nc2sc3c(c2c(=O)o1)CCCC3	10	0.93	-5	6	105	88
O=C(Nc1ccccc1[N+](=O)[O-])c1cccnc1Cl	3	1.1	3	17	100	97
Cc1ccnc2nc(C(=O)Nc3ccc4c(c3)OCO4)nn12	-8	4*	24	40	79	107
CCOc1ccc(-n2c(SCC(=O)Nc3cc(OC)c([N+](=O)[O-])cc3C)nc3ccccc32)cc1	6	0.84	8	16	94	95
CCN(Cc1ccncc1)C(=O)CSc1ccc2ccccc2c1	-2	1.1	-2	0	108	101
Cc1nn(-c2ccccn2)c2c1-c1nc(N)ncc1CC2	-38	1.7	1	45	100	134*
Cn1c(CSCc2ccc(Cl)c(Cl)c2)n[nH]c1=S	6	0.99	3	4	100	95
Clc1ccccc1-c1nnc(-c2ccccc2Cl)o1	-24	3.4*	4	114	99	122
Cc1cccc(NC(=O)COn2nnc3ccc(S(C)(=O)=O)cc32)c1	0	1.1	10	-17	96	100
CC(=O)OCC(=O)N1N=C(c2ccc3ccccc3c2)CC1c1ccccc1 (configuration not stated)	-46	1.5	10	55	96	139*
CCOC(=O)/C=C(\C)N1N=C(c2ccccc2)CC1c1ccccc1 (configuration not stated)	-46	2.5	-14	83	125	142*
CC1(C)Cc2nc3sc4c(SCC(=O)NCc5ccccc5)ncnc4c3cc2CO1	-34	3.9*	-13	-67	111	129*
Cc1cc(C)c2c(N)c3ccccc3nc2n1	-36	1.3	-24	-11	129	132*
O=c1[nH]c(SCc2nc3c(cnn3-c3ccccc3)c(=O)[nH]2)nc2ccccc12	-16	1.8	-68	-25	160*	114
COc1cccc(C(=O)/C=C/Nc2ccc(NC(C)=O)cc2)c1	-41	1.1	1	60	99	136*
COc1ccc(-c2nnc(-c3cccs3)o2)cc1OC	-54	2.8	18	116	87	150*
COc1cccc2c(=O)c(C(=O)NCc3cccs3)c[nH]c12	-33	2.4	3	49	99	130*
c1ccc(Nc2nc(-c3cccs3)cs2)nc1	-38	9.6*	8	181*	95	136*
CCCNc1nc2c(c(=O)n(C)c(=O)n2C)n1CCc1ccccc1	19	0.76	14	7	90	83
O=C1/C(=C\c2cccs2)Sc2ccc3ccccc3c21	-6	1.1	-94	178*	180*	105
Cc1ccc(C(=O)/C=C2\NCCNC2=O)cc1	-33	5*	11	109	93	131*
CCOC(=O)c1cnc(SCc2ccc(C(C)(C)C)cc2)nc1N	-1	1.4	5	20	97	101
CCn1ccc(C(=O)Nc2ccc(N(C)C(C)=O)cc2)n1	-4	1.9	-3	25	106	104
COc1ccc(NC(=S)NC(=O)CC(C)C)c(OC)c1	-17	1.4	-8	6	111	112
COc1ccc2c(c1)OC/C(=C/c1cccs1)C2=O	-52	6.9*	12	131	94	147*
SMILES	STAT1 blocker	NF-kB neuron act	STAT3 inh	APP 5'UTR act	STAT3 act	STAT1 act
COc1cc(/C=C(/NC(=O)c2ccccc2)C(=O)Nc2ccc(O)cc2)c([N+](=O)[O-])cc1OC	-1	0.92	13	13	88	101
Cn1c(SCc2ccccc2F)nnc1-c1ccccn1	-46	1.8	14	35	96	142*
CC(C)c1onc(C(=O)N2CCN(Cc3ccccc3)CC2)c1[N+](=O)[O-]	-6	0.82	3	18	98	105
Cn1c(=O)[nH]c(=O)c2c1nc(CN1CCN(c3cccc(Cl)c3)CC1)n2CCc1ccccc1	6	0.89	0	13	103	91
Cc1cc(C(=O)COC(=O)Cc2n[nH]c(=O)c3ccccc23)c(C)n1-c1ccc2c(c1)OCCO2	19	0.68	13	3	91	83
Cn1c(=O)c2c(nc(N/N=C/c3ccc(OC(=O)c4ccco4)cc3)n2Cc2ccccc2)n(C)c1=O	-2	0.43	8	17	92	102
Cc1ccc(S(=O)(=O)/N=C2/C=C(C3C(=O)CC(C)(C)CC3=O)C(=O)c3ccccc32)cc1	6	1.6	17	126	91	94
O=C(O)CC(NC(=O)c1cccc([N+](=O)[O-])c1)c1ccc2c(c1)OCO2 (configuration not stated)	-5	1.1	-2	8	104	104
CC(=O)c1c(C)[nH]c(C(=O)OCCCCN2C(=O)c3ccccc3C2=O)c1C	33	0.47	86*	-17	32	70
Cc1nn2cc(-c3ccc(Cl)cc3)cnc2c1Cl	-45	3.4*	9	155*	94	140*
Cc1ccc(C(=O)/C=C\NCc2ccccc2)cc1	-33	1.8	-7	14	107	130*
O=[N+]([O-])c1ccc2oc(-c3ccccc3)nc2c1	-48	4.2*	17	112	92	145*
C=CCOc1ccc(C(=O)NC2CCCCC2)cc1	-33	2.1	-6	23	106	132*
Cc1ccnc(NS(=O)(=O)c2ccc(NC(=O)CSc3nc(-c4ccccc4)cc(=O)[nH]3)cc2)n1	-6	1	-1	3	105	103
Oc1ccc(Nc2nc(-c3cccs3)cs2)cc1	10	1.1	11	14	93	91
CCc1nnc(NC(=O)c2cccnc2SC)s1	-4	1.1	0	-13	101	103
O=[N+]([O-])c1cc(-c2ccc(C(=S)N3CCOCC3)o2)ccc1Cl	6	1.8	1	16	110	94
COc1ccc2c(c1OC)C(=O)N(c1nccs1)C2	-35	1.5	-18	46	124	132*
CCN(CC)CCN1C(=O)C(=O)/C(=C(/O)c2c(C)[nH]c(C(=O)OC)c2C)C1c1cccnc1 (configuration not stated)	3	1.3	1	5	103	98
O=C(NNC(=O)C1CC=CCC1C(=O)O)c1cccs1 (configuration not stated)	-12	1	-4	14	105	111
C=COC(=O)CSc1nc(-c2cccs2)ccc1C#N	-40	1.9	17	90	90	136*
Fc1cccc(/C=N/N=C/c2cccc(F)c2)c1	-52	1.1	18	38	90	147*
O=C(Nc1nc2cc3c(cc2s1)OCCO3)c1ccncc1	-34	3.2	27	153*	78	132*
O=C(O)c1cccc(-c2nc3ccccc3[nH]2)c1	55*	1.7	65*	15	44	50
O=C(Nc1ccccc1-c1nc2ccccc2[nH]1)c1sc2ccccc2c1Cl	-12	0.97	0	-6	100	110
COC(=O)CCC(=O)Nc1ccc(N=Nc2ccccc2)cc1	-37	2.6	17	54	95	133*

Screening results as filed in PubChem BioAssay.
